# Variants at the floor of the assay were thinned out.
# B1: tRNA (parent)
# chain: CUCUCGGUAGCCAAGUUGGUUUAAGGCGCAAGACUUUAAUUUAUCACUACGAAAUCUUGAGAUCGGGCGUUCGACUCGCCCCCGGGAGAUUUUUUCCUCGAGCAA
# Variants of: B1
# Assay: nonsense suppression (GFP-seq) (ratio to wild type); higher = more function; SUP4oc tRNA, yeast GFP reporter sort-seq
# Summary of the method: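 Nonsense suppression (GFPSEQ) is the median GFP/RFP ratio of each sorting bin, weighted by the variant's estimated share of cells in that bin and expressed relative to the unmutated parent tRNA. Yeast strains carried genome-integrated variants of an ochre-suppressor tRNA from a library with ~3% random mutations, plus a galactose-driven GFP ochre reporter and RFP, and were grown in raffinose/galactose medium containing 80 mg/L adenine. Cells were sorted into GFP/RFP bins, each bin was Illumina-sequenced (phred ≥30), and variants were kept only with ≥100 reads and ≥30 cells.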
row,Variant,nonsense suppression
1,U20G A33G,0.18
2,U22C A33U,0.202
3,U8A G19C A60G,≤ 0.026
4,U4A A60U,0.52
5,U76C G78A,0.0382
6,G67C U70G,≤ 0.026
7,A33U G85A,0.0389
8,U2C A24C,0.0326
9,A60U G65U A74C C82A,≤ 0.026
10,U17C C72G,≤ 0.026
11,A33G U63A,0.031
12,G25U G28U C29G C72G C81A,≤ 0.026
13,G7U G32A A60C A74G,≤ 0.026
14,G15C C34A C82G,0.816
15,A54U U63A,0.864
16,C80U G85A,0.733
17,A31U G73C C81G,≤ 0.026
18,C3U U21G,0.137
19,C5G C12G,0.174
20,C12U C27U,0.121
21,G19C C56U U57C,≤ 0.026

row,Variant,nonsense suppression
1,U55C C75A,1.05
2,U4C G61A,1.25
3,A13C U17C U22G G85A,0.81
4,C3U G6U U22G C81G,≤ 0.026
5,G59C C75G,≤ 0.026
6,C11A G25C G61C,≤ 0.026
7,C29G G78A,≤ 0.026
8,A24U U35G A89G,≤ 0.026
9,A13C C72U C81U,≤ 0.026
10,U57A C75U,0.03
11,G15C G69U G73C,≤ 0.026
12,A9C A13C,1.15
13,C29U C68U,0.272
14,G61A U76G,0.0268
15,A13G G84C,≤ 0.026
16,C12U U22G,0.745
17,U16C C81U,1.16
18,G15A A31G,0.0274
19,C1A A30C,≤ 0.026
20,U21G C83U,0.0839
21,U20A U63A,0.187

row,Variant,nonsense suppression
1,U4G C5G U17C U63C A74U,≤ 0.026
2,G10U U55C,0.0469
3,U21A U55C U57G,≤ 0.026
4,A13U A33G,0.194
5,A13C A60U,1.07
6,G61A G67A G73C,≤ 0.026
7,A31G C34U,≤ 0.026
8,C34G G78C,≤ 0.026
9,C34U A62G,≤ 0.026
10,G32U C79A,≤ 0.026
11,C56G U58C G66C,≤ 0.026
12,U22G G78U G85A,0.788
13,A9U A60U,0.0653
14,G15A G59C A87C,≤ 0.026
15,A30C U58G,1.02
16,G78C A89U,≤ 0.026
17,A23G U55C,0.0273
18,C27U C75A,0.641
19,A9G C72U,0.0591
20,A31U U70A,≤ 0.026
21,C1A A54G A62U,≤ 0.026

row,Variant,nonsense suppression
1,A14U A24U G26U C29G,≤ 0.026
2,U22C A30U C83A,≤ 0.026
3,A31U C81U,0.0322
4,U20G C81G,≤ 0.026
5,U2C C5G,≤ 0.026
6,G86C,≤ 0.026
7,G65A G73C,≤ 0.026
8,A60U G65C C81G,0.203
9,A14G U57C U58A,≤ 0.026
10,C5G G6C A9C A89C,≤ 0.026
11,U20A A31G,0.461
12,U22A U76A,0.0747
13,G61U G78U,0.165
14,U4C C12U,0.745
15,C5U G26C G65C U76A,≤ 0.026
16,C3G A13U,0.0541
17,G6U U16G G59A G78A,≤ 0.026
18,G28C C34A C68G A89U,≤ 0.026
19,U17A U70G,≤ 0.026
20,G61C C77U,0.0267

# Source: the RNAGym collection of RNA variant scans (doi:10.1101/gad.245936.114)
